Data: ChEMBL document CHEMBL1800041, “Bioactive terpenes from Spongia officinalis” (J Nat Prod, 2011)
Calls of active or inactive are those of the source. The calls are words filed in the database; no cut-off is given here.

The compounds below were run on Escherichia coli (assay: Antibacterial activity against Escherichia coli by broth macrodilution method).
Type: functional, organism-based
Procedure, shortened: (§1)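 Broth macrodilution as in the antifungal test (NCCLS M27-P guideline). The medium was changed to Luria-Bertani (10 g/L Bactotryptone, 5 g/L Bactoyeast, 10 g/L NaCl, pH 7.5), and incubation was at 37 °C for 24 h.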

SMILES | Activity
COC(=O)/C(C)=C/CC/C(=C/CC/C(C)=C/CC/C(C)=C/CCc1ccoc1)C(=O)O | inactive
C/C(=C\CCc1ccoc1)CC(=O)C[C@@H](C)CCCc1ccoc1 | inactive
C/C(=C\CCc1ccoc1)CC/C=C(\C)CCCC1=CC(=O)OC1 | inactive
C/C(=C\CCc1ccoc1)C[C@H](O)C[C@@H](C)CCCc1ccoc1 | inactive
COC(=O)/C(=C\CC/C(C)=C/CC/C(C)=C/CCc1ccoc1)CC/C=C(\C)C(=O)O | inactive
C/C(=C\CCc1ccoc1)CC/C=C(\C)CCCc1ccoc1 | inactive
C[C@H](CCCc1ccoc1)CC(=O)C[C@@H](C)CCCc1ccoc1 | inactive

The compounds below were run on Staphylococcus aureus (assay: Antibacterial activity against Staphylococcus aureus at 100 ug/mL by broth macrodilution method).
Type: functional, organism-based

SMILES | Activity
COC(=O)/C(C)=C/CC/C(=C/CC/C(C)=C/CC/C(C)=C/CCc1ccoc1)C(=O)O | Active

These compounds were tested on Candida albicans (assay: Antifungal activity against Candida albicans by broth macrodilution method).
Type: functional, organism-based
Procedure, shortened: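 Broth macrodilution following NCCLS document M27-P guidelines for antifungal susceptibility testing of yeast.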

SMILES | Activity
COC(=O)/C(C)=C/CC/C(=C/CC/C(C)=C/CC/C(C)=C/CCc1ccoc1)C(=O)O | inactive
C/C(=C\CCc1ccoc1)CC(=O)C[C@@H](C)CCCc1ccoc1 | inactive
C/C(=C\CCc1ccoc1)CC/C=C(\C)CCCC1=CC(=O)OC1 | inactive
C/C(=C\CCc1ccoc1)C[C@H](O)C[C@@H](C)CCCc1ccoc1 | inactive
COC(=O)/C(=C\CC/C(C)=C/CC/C(C)=C/CCc1ccoc1)CC/C=C(\C)C(=O)O | inactive
C/C(=C\CCc1ccoc1)CC/C=C(\C)CCCc1ccoc1 | inactive
C[C@H](CCCc1ccoc1)CC(=O)C[C@@H](C)CCCc1ccoc1 | inactive

Each compound was assayed on Staphylococcus aureus (assay: Antibacterial activity against Staphylococcus aureus by broth macrodilution method).
Type: functional, organism-based
Procedure, shortened: as §1

SMILES | Activity
C/C(=C\CCc1ccoc1)CC(=O)C[C@@H](C)CCCc1ccoc1 | inactive
C/C(=C\CCc1ccoc1)CC/C=C(\C)CCCC1=CC(=O)OC1 | inactive
C/C(=C\CCc1ccoc1)C[C@H](O)C[C@@H](C)CCCc1ccoc1 | inactive
COC(=O)/C(=C\CC/C(C)=C/CC/C(C)=C/CCc1ccoc1)CC/C=C(\C)C(=O)O | inactive
C/C(=C\CCc1ccoc1)CC/C=C(\C)CCCc1ccoc1 | inactive
C[C@H](CCCc1ccoc1)CC(=O)C[C@@H](C)CCCc1ccoc1 | inactive
